Data published in ChEMBL document CHEMBL1145571, “Carboxylic acid isosteres improve the activity of ring-fused 2-pyridones that inhibit pilus biogenesis in E. coli” (Bioorg Med Chem Lett, 2008).

Assays:
Escherichia coli [1] = experiment: Inhibition of P pilus biogenesis in Escherichia coli HB101/pPAP5 assessed as agglutination of erythrocytes at 1.8 mM; assay type: functional
Procedure, shortened: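 E. coli HB101/pPAP5 grown 24 h at 37 °C on TSA containing 1.8 mM compound, 2.5% DMSO and 100 μg/ml ampicillin. Cells scraped off, suspended in PBS pH 7.4 to OD600 = 1.0. 1 ml pelleted at 2000g for 5 min, resuspended in 80 μl PBS, then serially diluted in PBS for hemagglutination read-out.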

[2] = target: Chaperone protein PapD (Escherichia coli) (UniProt P15319); experiment: Binding affinity to Escherichia coli PapD relative to control; set-up: concentration or dose not given beside the values
Chain of Chaperone protein PapD (Escherichia coli) (P15319 whole entry, looked up): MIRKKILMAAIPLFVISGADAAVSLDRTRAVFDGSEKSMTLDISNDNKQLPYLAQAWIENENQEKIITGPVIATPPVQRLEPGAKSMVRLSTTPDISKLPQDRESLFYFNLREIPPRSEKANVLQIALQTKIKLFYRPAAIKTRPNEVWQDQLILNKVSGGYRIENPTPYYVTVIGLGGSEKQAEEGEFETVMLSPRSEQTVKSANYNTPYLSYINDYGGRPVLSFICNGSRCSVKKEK

Escherichia coli [3] = experiment: Inhibition of pili-dependent biofilm formation of Escherichia coli HB101/pPAP5; assay type: functional, organism-based
Escherichia coli [4] = experiment: Inhibition of pili-dependent biofilm formation of Escherichia coli HB101/pPAP5 at 400 uM; assay type: functional; set-up: scale not given: the % may be the effect or the level left

Activity [2] | IC50 (Escherichia coli [3]) | SMILES | Activity (Escherichia coli [1]) | Activity (Escherichia coli [4])
62% | 30 µM | CS(=O)(=O)NC(=O)[C@@H]1CSc2c(C3CC3)c(Cc3cccc4ccccc34)cc(=O)n21 | 2 | 
40% |  | NC(=O)[C@@H]1CSc2c(C3CC3)c(Cc3cccc4ccccc34)cc(=O)n21 | 64 | 
52% |  | O=C(NO)[C@@H]1CSc2c(C3CC3)c(Cc3cccc4ccccc34)cc(=O)n21 | 64 | 
71% |  | O=C([O-])[C@@H]1CSc2c(C3CC3)c(Cc3cccc4ccccc34)cc(=O)n21.[Li+] | 8 | 45%
67% | 65 µM | O=c1cc(Cc2cccc3ccccc23)c(C2CC2)c2n1[C@H](c1nnn[nH]1)CS2 | 4 | 

Continued, compound first:

SMILES | Activity [2] | IC50 (Escherichia coli [3]) | Activity (Escherichia coli [1]) | Activity (Escherichia coli [4])
O=C(NS(=O)(=O)c1ccccc1)[C@@H]1CSc2c(C3CC3)c(Cc3cccc4ccccc34)cc(=O)n21 | 100% |  | 4 | 
C[C@@H](C(=O)O)n1cc(-c2ccccc2)c(Cc2cccc3ccccc23)cc1=O |  |  | 32 | 
O=C(NS(=O)(=O)c1ccccc1)[C@@H]1CSc2c(-c3ccccc3)c(Cc3cccc4ccccc34)cc(=O)n21 |  |  | 4 | 
CS(=O)(=O)NC(=O)[C@@H]1CSc2c(-c3ccccc3)c(Cc3cccc4ccccc34)cc(=O)n21 |  |  | 4 | 
O=c1cc(Cc2cccc3ccccc23)c(-c2ccccc2)c2n1[C@H](c1nnn[nH]1)CS2 |  |  | 2 | 
NC(=O)[C@@H]1CSc2c(-c3ccccc3)c(Cc3cccc4ccccc34)cc(=O)n21 |  |  | 64 | 
C[C@@H](C(=O)[O-])n1cc(C2CC2)c(Cc2cccc3ccccc23)cc1=O.[Li+] | 33% |  | 32 | 
O=C(NO)[C@@H]1CSc2c(-c3ccccc3)c(Cc3cccc4ccccc34)cc(=O)n21 |  |  | 128 | 
